Experimental data reported in ChEMBL document CHEMBL3112482, “Nonclassical antifolates, part 5. Benzodiazepine analogs as a new class of DHFR inhibitors: synthesis, antitumor testing and molecular modeling study” (Eur J Med Chem, 2014).

How the values were obtained:
Assay type in all cases: functional
[1] = tested on: U-251; assay: Growth inhibition of human U251 cells at 10 uM after 48 hrs; conditions: U-251, 48 h, read-out: GI
Method in brief: (§1)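 NCI 60-cell-line disease-oriented human tumor panel, single-dose primary screen at 10 µM. Data given as mean-graph percent growth of treated cells, reported as percent growth inhibition (GI %).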

[2] = Growth inhibition of human SF539 cells at 10 uM after 48 hrs; conditions: SF-539, 48 h, read-out: GI; method in brief: as §1
[3] = tested on: A549; assay: Growth inhibition of human A549 cells at 10 uM after 48 hrs; conditions: A549, 48 h, read-out: GI
Method in brief: (§2)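 Single-dose primary screen in the NCI 60 human tumour cell line panel, run at the NCI facility. The panel covers nine subpanels: leukaemia, non-small cell lung, colon, CNS, melanoma, ovarian, renal, prostate and breast. Read-out was percent growth of treated cells, shown as a mean graph and reported as percent growth inhibition.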

[4] = tested on: NCI-H226; assay: Growth inhibition of human NCI-H226 cells at 10 uM after 48 hrs; conditions: NCI-H226, 48 h, read-out: GI; method in brief: as §2
[5] = tested on: SK-MEL-5; assay: Growth inhibition of human SK-MEL-5 cells at 10 uM after 48 hrs; conditions: SK-MEL-5, 48 h, read-out: GI; method in brief: as §1
[6] = tested on: SN12C; assay: Growth inhibition of human SN12C cells at 10 uM after 48 hrs; conditions: read-out: GI; method in brief: as §1
[7] = tested on: SR; assay: Growth inhibition of human SR cells at 10 uM after 48 hrs; conditions: read-out: GI; method in brief: as §1
[8] = Growth inhibition of human OVCAR4 cells at 10 uM after 48 hrs; conditions: OVCAR-4, 48 h, read-out: GI; method in brief: as §2
[9] = Growth inhibition of human OVCAR5 cells at 10 uM after 48 hrs; conditions: OVCAR-5, 48 h, read-out: GI; method in brief: as §2
[10] = tested on: SK-OV-3; assay: Growth inhibition of human SKOV3 cells at 10 uM after 48 hrs; conditions: SK-OV-3, 48 h, read-out: GI; method in brief: as §1
[11] = tested on: SNB-19; assay: Growth inhibition of human SNB19 cells at 10 uM after 48 hrs; conditions: SNB-19, 48 h, read-out: GI; method in brief: as §1
[12] = tested on: MCF7; assay: Growth inhibition of human MCF7 cells at 10 uM after 48 hrs; conditions: MCF7, 48 h, read-out: GI; method in brief: as §2
[13] = tested on: PC-3; assay: Growth inhibition of human PC3 cells at 10 uM after 48 hrs; conditions: PC-3, 48 h, read-out: GI; method in brief: as §2
[14] = tested on: SNB-75; assay: Growth inhibition of human SNB75 cells at 10 uM after 48 hrs; conditions: SNB-75, 48 h, read-out: GI; method in brief: as §1
[15] = tested on: SK-MEL-28; assay: Growth inhibition of human SK-MEL-28 cells at 10 uM after 48 hrs; conditions: SK-MEL-28, 48 h, read-out: GI; method in brief: as §1
[16] = Growth inhibition of human EKVX cells at 10 uM after 48 hrs; conditions: read-out: GI; method in brief: as §2
[17] = tested on: MDA-MB-231; assay: Growth inhibition of human MDA-MB-231 cells at 10 uM after 48 hrs; conditions: MDA-MB-231, 48 h, read-out: GI; method in brief: as §2
[18] = Growth inhibition of human Hs 578T cells at 10 uM after 48 hrs; conditions: read-out: GI; method in brief: as §2
[19] = tested on: TK-10; assay: Growth inhibition of human TK10 cells at 10 uM after 48 hrs; conditions: TK-10, 48 h, read-out: GI; method in brief: as §1
[20] = tested on: HOP-62; assay: Growth inhibition of human HOP62 cells at 10 uM after 48 hrs; conditions: HOP-62, 48 h, read-out: GI; method in brief: as §2
[21] = tested on: HL-60(TB); assay: Growth inhibition of human HL-60(TB) cells at 10 uM after 48 hrs; conditions: HL-60, 48 h, read-out: GI
Method in brief: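 NCI 60-cell-line human tumour panel covering nine subpanels (leukaemia, non-small cell lung, colon, CNS, melanoma, ovarian, renal, prostate, breast), run at the NCI facility. Primary screen tested a single dose of each compound. Read-out was percent growth of treated cells versus untreated cells, reported from the mean graph as percentage growth inhibition.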

[22] = tested on: M14; assay: Growth inhibition of human M14 cells at 10 uM after 48 hrs; conditions: M14, 48 h, read-out: GI; method in brief: as §2
[23] = tested on: Malme-3M; assay: Growth inhibition of human MALME-3M cells at 10 uM after 48 hrs; conditions: read-out: GI; method in brief: as §2
[24] = Growth inhibition of human NCI-ADR-RES cells at 10 uM after 48 hrs; conditions: read-out: GI; method in brief: as §2
[25] = Growth inhibition of human UO31 cells at 10 uM after 48 hrs; conditions: UO-31, 48 h, read-out: GI; method in brief: as §1
[26] = tested on: SF-295; assay: Growth inhibition of human SF295 cells at 10 uM after 48 hrs; conditions: SF-295, 48 h, read-out: GI; method in brief: as §1
[27] = tested on: SF-268; assay: Growth inhibition of human SF268 cells at 10 uM after 48 hrs; conditions: SF-268, 48 h, read-out: GI; method in brief: as §1
[28] = tested on: K562; assay: Growth inhibition of human K562 cells at 10 uM after 48 hrs; conditions: K562, 48 h, read-out: GI; method in brief: as §2
[29] = tested on: T47D; assay: Growth inhibition of human T47D cells at 10 uM after 48 hrs; conditions: read-out: GI; method in brief: as §1
[30] = tested on: A498; assay: Growth inhibition of human A498 cells at 10 uM after 48 hrs; conditions: A498, 48 h, read-out: GI; method in brief: as §2
[31] = tested on: NCI-H322M; assay: Growth inhibition of human NCI-H322M cells at 10 uM after 48 hrs; conditions: read-out: GI; method in brief: as §2
[32] = tested on: ACHN; assay: Growth inhibition of human ACHN cells at 10 uM after 48 hrs; conditions: read-out: GI; method in brief: as §2
[33] = Growth inhibition of human RXF393 cells at 10 uM after 48 hrs; conditions: RXF 393, 48 h, read-out: GI; method in brief: as §2
[34] = tested on: DU-145; assay: Growth inhibition of human DU145 cells at 10 uM after 48 hrs; conditions: DU-145, 48 h, read-out: GI; method in brief: as §2
[35] = tested on: NCI-H23; assay: Growth inhibition of human NCI-H23 cells at 10 uM after 48 hrs; conditions: NCI-H23, 48 h, read-out: GI; method in brief: as §2
[36] = tested on: OVCAR-3; assay: Growth inhibition of human OVCAR3 cells at 10 uM after 48 hrs; conditions: OVCAR-3, 48 h, read-out: GI; method in brief: as §2
[37] = Cytotoxicity against human renal cancer cells at 10 uM after 48 hrs; conditions: Cancer cell lines
[38] = Cytotoxicity against human colon cancer cells at 10 uM after 48 hrs; conditions: Cancer cell lines; method in brief: as §2
[39] = Cytotoxicity against human CNS cancer cells at 10 uM after 48 hrs; conditions: Cancer cell lines
[40] = Cytotoxicity against human prostate cancer cells at 10 uM after 48 hrs; conditions: Cancer cell lines
[41] = Cytotoxicity against human non-small cell lung cancer cells at 10 uM after 48 hrs; conditions: Cancer cell lines; method in brief: as §2
[42] = read-out: LC50 (the source's name)

Structure (SMILES)	inhibition of growth at 10 µM [2]	inhibition of growth at 10 µM [3]	inhibition of growth at 10 µM [7]	inhibition of growth at 10 µM [8]	inhibition of growth at 10 µM [9]	inhibition of growth at 10 µM [10]	inhibition of growth at 10 µM [11]	inhibition of growth at 10 µM [12]	inhibition of growth at 10 µM [13]	inhibition of growth at 10 µM [14]	inhibition of growth at 10 µM [15]	inhibition of growth at 10 µM [16]	inhibition of growth at 10 µM [17]	inhibition of growth at 10 µM [18]	inhibition of growth at 10 µM [19]	inhibition of growth at 10 µM [21]	inhibition of growth at 10 µM [24]	inhibition of growth at 10 µM [25]	inhibition of growth at 10 µM [27]	inhibition of growth at 10 µM [28]	further results
Nc1nc2c(c(-c3ccc(Br)cc3)n1)CCC/C2=C\c1ccc(Br)cc1	< 30%	< 30%	54.1%	< 30%	< 30%	< 30%	< 30%	61.4%	< 30%	< 30%	< 30%	< 30%	< 30%	< 30%	< 30%	< 30%	< 30%	< 30%	< 30%	< 30%	inhibition of growth at 10 µM [1]: 65.2%; inhibition of growth at 10 µM [4]: < 30%; inhibition of growth at 10 µM [5]: < 30%; inhibition of growth at 10 µM [6]: < 30%; inhibition of growth at 10 µM [20]: < 30%; inhibition of growth at 10 µM [22]: 38.1%; inhibition of growth at 10 µM [23]: < 30%; inhibition of growth at 10 µM [26]: < 30%; inhibition of growth at 10 µM [29]: < 30%; inhibition of growth at 10 µM [30]: < 30%; inhibition of growth at 10 µM [31]: < 30%; inhibition of growth at 10 µM [32]: < 30%; inhibition of growth at 10 µM [33]: < 30%; inhibition of growth at 10 µM [34]: < 30%; inhibition of growth at 10 µM [35]: < 30%; inhibition of growth at 10 µM [36]: < 30%
COc1cc(/C=C2\CCCC3=C(c4cc(OC)c(OC)c(OC)c4)Nc4ccccc4N=C32)cc(OC)c1OC	64.9%	94.1%	97.3%	66.5%	83.5%	54.6%	35.6%	63.1%	61.8%	45.5%	70.6%	40.2%	75.9%	46.8%	< 30%	98.5%	94.1%	94.4%	74%	94.7%	CC50 [37]: 68.4 µM; GI50 [37]: 2.3 µM; TGI [37]: 20 µM; GI50 [38]: 1.6 µM; TGI [38]: 5.2 µM; CC50 [38, 42]: 36.4 µM; GI50 [39]: 6.8 µM; TGI [39]: 94.3 µM; CC50 [39, 42]: > 100 µM; GI50 [40]: 2.3 µM; LC50 [40]: > 100 µM; TGI [40]: 53.4 µM; GI50 [41]: 2.8 µM; TGI [41]: 28 µM; CC50 [41, 42]: 73.6 µM; inhibition of growth at 10 µM [29]: 76.2%; inhibition of growth at 10 µM [31]: < 30%; inhibition of growth at 10 µM [34]: 95.1%; inhibition of growth at 10 µM [35]: 91.5%
